# Experimental data: PubChem BioAssay AID493103 (Broad Institute, 2011)
# Records with an inconclusive call do not appear. Activity calls are given as the source filed them.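 The calls were made as follows: active = compounds whose fitted half-maximal concentration lies within ten times the top tested dose in every run, with signal falling; inconclusive = runs disagree, or unclear curves such as poor fits; inactive = every run inactive, including rises in signal.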
# Tested on: not listed separately
# Assay: V. harveyi quorum sensing luminescence inhibition, dose response, counter-screen for LuxS inhibitor project, strain BB721, dry powder, set 3 (AID 493103)
# Details: Vibrio harveyi BB721 quorum sensing luminescence, 9 h; at 16 µM (top of the series)
# Summary of the method: (§1)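 system = Vibrio harveyi BB721, constitutive-on quorum-sensing strain | quantity = culture at OD600 0.0005 | medium = AB (autoinducer bioassay) medium | incubation = bacterial exposure to compounds 9 h at 30 °C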
row,SMILES,"activity change, negative = inhibition"
1,C[C@H](CO)N1C[C@H](C)[C@H](CN(C)Cc2ccc(C(=O)O)cc2)Oc2ncc(-c3ccc(C(=O)N(C)C)cc3)cc2C1=O,0.806% (inactive)
2,C=Cn1c(C(=O)O)ccc1-c1cccs1,-7.12% (inactive)
3,Cc1ccc(S(=O)(=O)Nc2ccc3c(c2)C(=O)N([C@H](C)CO)C[C@H](C)[C@@H](CN(C)Cc2ccc(C(F)(F)F)cc2)O3)cc1,-2.52% (inactive)
4,C[C@H]1CN([C@@H](C)CO)C(=O)c2cc(NC(=O)Nc3ccc4c(c3)OCO4)ccc2O[C@@H]1CN(C)C(=O)Nc1ccc(C(F)(F)F)cc1,-0.179% (inactive)
5,C[C@@H]1CN([C@@H](C)CO)C(=O)Cc2cc(NC(=O)CCN3CCOCC3)ccc2O[C@H]1CN(C)C(=O)Nc1ccc(F)cc1,1.22% (inactive)
6,C[C@@H]1CN([C@@H](C)CO)C(=O)Cc2cc(NC(=O)CCCN(C)C)ccc2O[C@H]1CN(C)CC1CCCCC1,13.8% (inactive)
7,CNC[C@@H]1Oc2ccc(NC(=O)C3CCCCC3)cc2CC(=O)N([C@@H](C)CO)C[C@H]1C,1.18% (inactive)
8,C[C@@H]1CN([C@H](C)CO)C(=O)c2cccc(NC(=O)Nc3ccc(C(F)(F)F)cc3)c2O[C@@H]1CN(C)C(=O)Nc1ccc(C(F)(F)F)cc1,-11.1% (inactive)
9,C[C@@H]1CCCCO[C@@H](CN(C)Cc2ccc(C(=O)O)cc2)[C@H](C)CN([C@H](C)CO)C(=O)c2cc(NC(=O)CCCN(C)C)ccc2O1,-5.01% (inactive)
10,C[C@@H]1CCCCO[C@@H](CN(C)C(=O)Nc2ccc(C(F)(F)F)cc2)[C@H](C)CN([C@@H](C)CO)C(=O)c2cc(NC(=O)CCC(F)(F)F)ccc2O1,2.01% (inactive)
11,C[C@H](CO)N1C[C@H](C)[C@@H](CN(C)C(=O)Nc2ccc(C(F)(F)F)cc2)Oc2ccc(NC(=O)Nc3ccc4c(c3)OCO4)cc2C1=O,-10.5% (inactive)
12,O=S(=O)(Nc1ccccn1)c1ccccc1,1.3% (inactive)
13,Cc1ccc(S(=O)(=O)Nc2ccc3c(c2)CC(=O)N([C@@H](C)CO)C[C@@H](C)[C@H](CN(C)C(=O)Nc2ccc(F)cc2)O3)cc1,3.81% (inactive)
14,C[C@@H]1CN([C@@H](C)CO)C(=O)Cc2cc(NC(=O)CCN3CCOCC3)ccc2O[C@H]1CN(C)C(=O)Nc1ccc(C(F)(F)F)cc1,6.93% (inactive)
15,C[C@@H]1CCCCO[C@@H](CN(C)Cc2ccncc2)[C@H](C)CN([C@H](C)CO)C(=O)c2cc(NC(=O)C3CCCCC3)ccc2O1,-3.87% (inactive)
16,C[C@@H]1CCCCO[C@@H](CN(C)C(=O)Nc2cccc3ccccc23)[C@H](C)CN([C@H](C)CO)C(=O)c2cc(NC(=O)CCC(F)(F)F)ccc2O1,2% (inactive)

# Tested on: Vibrio harveyi BB721 quorum sensing luminescence, 9 h
# Assay: as above
# Details: not given
# Summary of the method: as §1
row,SMILES,AC50 [µM]
1,O=C1C=C/C(=C/Br)O1,4.47
2,C[C@@H]1CN([C@H](C)CO)C(=O)c2ccccc2-c2ccccc2CO[C@@H]1CN(C)Cc1ccc(Oc2ccccc2)cc1,13.8
3,O=S(=O)(Nc1cccnc1)c1ccc(Oc2ccccc2)cc1,1.02
4,C=Cn1c(C(=O)O)ccc1-c1ccc(Cl)cc1,16.2
5,C[C@H](CO)N1C[C@H](C)[C@@H](CN(C)Cc2ccc3c(c2)OCO3)Oc2c(NC(=O)NC3CCCCC3)cccc2C1=O,8.89
